This note sets out measurements from ChEMBL document CHEMBL1142184, “Treatment and outcomes of infections by methicillin-resistant Staphylococcus aureus at an ambulatory clinic” (2007).

The test system of test [1] is Staphylococcus aureus. The test is described as follows: Antibacterial activity against methicillin-susceptible Staphylococcus aureus isolates from skin or soft tissue infection outpatients. The format is functional. The method in brief:
(§1)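 Isolates came from S. aureus-positive wound cultures. Clinicians took these at their discretion when resistant infection was suspected, in clinic patients with signs or symptoms of skin or soft tissue infection. Only cases with recorded antibiotic sensitivities were included. Nasal carriage cultures and outside-hospital cases lacking culture data were excluded. Yearly susceptibility trends used the Mantel score test, two-sided.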

In test [2] the test system is Staphylococcus aureus. The test is described as follows: Antibacterial activity against methicillin-resistant Staphylococcus aureus isolates from skin or soft tissue infection outpatients. Format: functional. Summed up: as §1

As for `CN[C@H](CC(C)C)C(=O)N[C@H]1C(=O)N[C@@H](CC(N)=O)C(=O)N[C@H]2C(=O)N[C@H]3C(=O)N[C@H](C(=O)N[C@H](C(=O)O)c4cc(O)cc(O)c4-c4cc3ccc4O)[C@H](O)c3ccc(c(Cl)c3)Oc3cc2cc(c3O[C@@H]2O[C@H](CO)[C@@H](O)[C@H](O)[C@H]2O[C@H]2C[C@](C)(N)[C@H](O)[C@H](C)O2)Oc2ccc(cc2Cl)[C@H]1O` [VANCOMYCIN], the Activity in the test with Staphylococcus aureus [1] and in the test on Staphylococcus aureus [2] was 0% each time.

Take `O=C(O)c1cn(C2CC2)c2cc(N3CCNCC3)c(F)cc2c1=O` [CIPROFLOXACIN]: the values for the Activity with Staphylococcus aureus [1] and with Staphylococcus aureus [2] were 8.8% and 78.5%, respectively.

With `Cc1nnc(SCC2=C(C(=O)O)N3C(=O)[C@@H](NC(=O)Cn4cnnn4)[C@H]3SC2)s1` [CEFAZOLIN], the figures for the Activity with Staphylococcus aureus [1] and in the test with Staphylococcus aureus [2] were 0% and 100%, respectively.

On to `C[C@H]1COc2c(N3CCN(C)CC3)c(F)cc3c(=O)c(C(=O)O)cn1c23.C[C@H]1COc2c(N3CCN(C)CC3)c(F)cc3c(=O)c(C(=O)O)cn1c23.O` [LEVOFLOXACIN], for which the Activity amounted to 0% in the test with Staphylococcus aureus [1] and 33.3% in the test with Staphylococcus aureus [2].

On to `CCC[C@@H]1C[C@@H](C(=O)NC(C(C)Cl)[C@H]2O[C@H](SC)[C@H](O)[C@@H](O)[C@H]2O)N(C)C1` (single isomer, unassigned) [CLINDAMYCIN], for which the Activity in the test with Staphylococcus aureus [1] is 7%; in the test with Staphylococcus aureus [2] it was 48.2%.

Molecule `O=C(N[C@H](CO)[C@H](O)c1ccc([N+](=O)[O-])cc1)C(Cl)Cl` [CHLORAMPHENICOL] had an Activity in the test with Staphylococcus aureus [1] of 0%.

Regarding `CC[C@H]1OC(=O)[C@H](C)[C@@H](O[C@H]2C[C@@](C)(OC)[C@@H](O)[C@H](C)O2)[C@H](C)[C@@H](O[C@@H]2O[C@H](C)C[C@H](N(C)C)[C@H]2O)[C@](C)(O)C[C@@H](C)C(=O)[C@H](C)[C@@H](O)[C@]1(C)O` [ERYTHROMYCIN], the Activity with Staphylococcus aureus [1] amounted to 57.9%; in the test on Staphylococcus aureus [2], 93.8%.

With `CN(C)[C@@H]1C(O)=C(C(N)=O)C(=O)[C@@]2(O)C(O)=C3C(=O)c4c(O)cccc4[C@@](C)(O)[C@H]3C[C@@H]12` [TETRACYCLINE], the Activity with Staphylococcus aureus [1] is reported as 0%; in the test on Staphylococcus aureus [2] it was 53.8%.

With `CO[C@H]1/C=C/O[C@@]2(C)Oc3c(C)c(O)c4c(O)c(c(/C=N/N5CCN(C)CC5)c(O)c4c3C2=O)NC(=O)/C(C)=C\C=C\[C@H](C)[C@H](O)[C@@H](C)[C@@H](O)[C@@H](C)[C@H](OC(C)=O)[C@@H]1C` [RIFAMPIN], the Activity with Staphylococcus aureus [1] was found to be 0%.
